# OX1R antag-1 – blocks the human orexin 1 receptor | O43613 | AID 485270 | OX1R-expressing cells, FRET antagonist read-out | hit rate 1.8% among 330,000 | inhibition, % at 6.6 µM; in the data active means inhibition mostly above about 38%, no sharp cut-off; inactive means mostly below about 40%
# TAAR1 ag – agonists of human TAAR1 | hit rate 0.99% among 360,000 | CHO RD-HGA16 TAAR1, Fluo-8 calcium fluorescence; vehicle wells 0%, saturating PEA agonist 100% | activation, % at 3 µM;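 active means activation above the mean activation of all test compounds in the run plus 3 SD, cut at about 38% in these data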
# Target sequence (Q96RJ0 whole entry, looked up): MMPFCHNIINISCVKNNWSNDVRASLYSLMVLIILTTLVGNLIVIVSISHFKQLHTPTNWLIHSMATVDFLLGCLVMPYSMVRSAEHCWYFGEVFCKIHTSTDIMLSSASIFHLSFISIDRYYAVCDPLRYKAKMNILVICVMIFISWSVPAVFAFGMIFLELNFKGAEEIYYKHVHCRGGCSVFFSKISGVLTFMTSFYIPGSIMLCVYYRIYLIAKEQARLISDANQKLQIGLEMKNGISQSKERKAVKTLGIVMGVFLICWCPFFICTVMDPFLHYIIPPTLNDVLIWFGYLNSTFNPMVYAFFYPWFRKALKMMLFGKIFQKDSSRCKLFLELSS
#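 Test system: RD-HGA16 (CHO) cells co-expressing Gα16 and hTAAR1; dosing: one-point dosing at 3 µM (nominal); timing: 17-24 h seeding, 75 min 37 °C dye, 30 min RT; signal: kinetic Fluo-8 calcium fluorescence; read-out basis: % activation relative to PEA EC100 response; controls: DMSO and PEA EC100; replicates: n 1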
# TAAR1 antagonist – antagonists of human TAAR1; Q96RJ0; CHO RD-HGA16 TAAR1, Fluo-8 calcium fluorescence, antagonist; inhibition, % at 3 µM; hit rate 1.5% among 360,000; AID 624466;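 active means inhibition above a per-plate cutoff, the mean inhibition of test compounds on that plate plus 3 SD, cut at about 49% in these data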
#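 Test system: hTAAR1-expressing CHO RD-HGA16 cells, Gα16-coupled; Probe or stimulus: EC80 β-phenethylamine stimulus; Compound dosing: single nominal final test compound concentration of 3 µM; Timing: 140 s kinetic read after compound, 140 s after agonist; Signal: Fluo-8 calcium-sensitive fluorescence; Measure: % inhibition of agonist calcium response; Controls: DMSO and EC80 PEA controls.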
# NTR1 agonist – activates human neurotensin receptor 1 | NTR1-U2OS beta-arrestin-GFP spot imaging, agonist mode | activation, % at 20 µM | hit rate 0.17% among 330,000 | AID 493036;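 active means activation at or above 40% of the spot to cytoplasm intensity ratio, with at least 20 cells analyzed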
# CHO parental Ca – counter-screen: ATP calcium response change in parental CHO cells; parental CHO-K1, ATP-induced calcium, Fluo-8 fluorescence; inhibition, % at 5.6 µM; hit rate 0.63% among 330,000;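 active means inhibition above that plate's mean sample inhibition plus 3 SD, cut at about 26% in these data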
#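 Test system: parental CHO cells; detection: calcium-sensitive Fluo-8 fluorescence; evaluation: percent inhibition of calcium signal; also added: ATP as calcium-mobilizing challenge; repeats: one well per compound; control set: ATP-challenged DMSO wells low, unchallenged DMSO wells high; compound: single nominal dose of 5.6 µM per compound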
# OX1R antag-2 – human HCRTR1 antagonism. CHO/OX1R cells, Fluo-8 calcium fluorescence, orexin A. O43613. inhibition, % at 5 µM. hit rate 0.43% among 330,000;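 active means inhibition above its plate's threshold, mean inhibition of all tested compounds on the plate plus 3 SD, cut at about 37% in these data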
# TAAR1 ag confirm – confirmation of human TAAR1 agonists; shares compounds with TAAR1 ag; CHO RD-HGA16 TAAR1, Fluo-8 calcium fluorescence; scaled: DMSO 0%, maximal phenethylamine 100%; activation, % at 3 µM; hit rate 82% among 2,400;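 active means activation above a cutoff set at the run's mean compound activation plus 3 SD, cut at about 39% in these data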
# Ga16 nonsel ag – counter-screen for TAAR1 agonists: nonselective agonists in parental cells | CHO-Ga16 parental, Fluo-8 calcium fluorescence; normalized to maximal ATP response, DMSO zero | shares compounds with TAAR1 ag | hit rate 50% among 2,400 | activation, % at 3 µM | AID 651787;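 active means activation above the run cutoff, the mean activation over all tested wells plus 3 SD, cut at about 12% in these data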
# TAAR1 desens – counter-screen for human TAAR1 agonists: agonists that desensitize TAAR1; shares compounds with TAAR1 ag; CHO RD-HGA16 hTAAR1, Fluo-8 calcium, beta-PEA response inhibition; inhibition, % at 3 µM; hit rate 46% among 2,400; AID 651951;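 active means inhibition above the run cutoff, the mean inhibition of all test compounds plus 3 SD, cut at about 49% in these data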;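 further: beta-PEA stimulus applied at its EC80; loss of beta-PEA calcium signal after compound pretreatment read as receptor desensitization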
# Ga16 nonsel ant – nonselective Ga16 antagonist in TAAR1 agonist counter-screen. hit rate 39% among 2,400. inhibition, % at 3 µM. CHO-Ga16 ATP-induced calcium, Fluo-8 fluorescence. shares compounds with TAAR1 ag. AID 651952;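 active means inhibition above the plate's mean compound inhibition plus 3 SD, computed per plate, cut at about 22% in these data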
# A number is an active result; 0 = inactive; - = no result shown. Rows were chosen to be rich in hits. Some 4% of all compounds tested hit in one or more screens of this group.
SMILES,OX1R antag-1,TAAR1 ag,TAAR1 antagonist,NTR1 agonist,CHO parental Ca,OX1R antag-2,TAAR1 ag confirm,Ga16 nonsel ag,TAAR1 desens,Ga16 nonsel ant
O=C(c1cnc(Cc2c[nH]c3ccccc23)c(I)c1)N1CCCCC1,-,0,0,-,-,-,-,-,-,-
O=C(Nc1nnc(-c2ccccc2)s1)c1ccccc1O,0,0,0,0,0,0,-,-,-,-
O=c1[nH]ncc(N/N=C/c2ccccc2)c1Cl,0,64,78,0,0,0,92,0,93,0
Cc1cc(N2CCN(CC(C)(C)O)C[C@@H]2C)ccc1N1CCN(CC(C)(C)O)[C@@H](C)C1,-,0,0,-,-,-,-,-,-,-
O=C1C=C(N2CCOCC2)c2cccc3cccc1c23,-,0,0,-,-,-,-,-,-,-
O=S(=O)(NCCc1ccccc1)c1cccc2cccnc12,0,63,0,0,0,0,78,0,0,0
Cc1cccc(NC(=O)N2CCc3ccccc3C2)c1C,-,80,52,0,-,-,80,0,0,0
COC(=O)C1=C(C)N(CC(C)C)C(=S)NC1c1cccc(OC)c1 (stereo unspecified),-,0,0,-,-,-,-,-,-,-
COc1ccccc1NC(=O)CCCCCN1C(=O)c2cccc3cccc(c23)C1=O,0,0,0,0,0,0,-,-,-,-
CCCCN1C(=O)c2ccc(C(=O)OCC(=O)N3CCN(c4ccccc4)CC3)cc2C1=O,0,0,0,0,0,0,-,-,-,-
CN1NC(=O)c2ccccc2NC1=S,-,0,0,-,-,-,-,-,-,-
COc1ccc(-c2nn(-c3ccccc3)cc2/C=C/C(=O)O)cc1[N+](=O)[O-],0,0,0,0,0,0,-,-,-,-
CCNC(=O)C1(C)CCCN(C(=O)c2cc(C)n(C(C)(C)C)n2)C1 (stereo unspecified),-,0,0,-,-,-,-,-,-,-
O=C(Nc1ccc(F)cc1)N1CCc2ccccc2C1,0,46,0,0,0,0,41,0,0,0
COc1ccccc1CCNC(=O)CCn1nc(C)c2c(C)n(-c3ccccc3)nc2c1=O,0,58,0,0,0,0,71,0,0,0
N/C(Cc1cccc2ccccc12)=N\OC(=O)Cc1cccs1,0,60.6,0,0,0,0,73.6,0,0,0
Cc1ccccc1NC(=O)N1CCc2ccccc2C1,0,84,0,0,0,0,63,0,0,0
O=C(O)c1ccc(-n2cc(C(=O)c3ccccc3O)cn2)cc1,0,65,0,0,0,0,0,0,0,0
Cc1ccc2nc(-c3cccc(Br)c3)c(Cc3ccsc3)n2c1,-,0,0,-,-,-,-,-,-,-
Cc1ccc(CN(c2ccc(C(=O)NCc3cccnc3)cc2)S(C)(=O)=O)cc1,0,0,0,0,0,0,-,-,-,-
COc1ccc(Cl)cc1Nc1nc(NCCO)nc(N2CCCC2)n1,0,0,0,0,0,0,-,-,-,-
CCCCCC(=O)NNC(=O)c1c(O)c2ccccc2n(CC)c1=O,0,48,0,0,0,0,0,24,0,0
CC1CCCN(c2cccc3c2S(=O)(=O)N(Cc2cccc(Cl)c2)[C@@H](C)[C@H](c2ccccc2)O3)C1 (stereo partly specified),-,0,0,-,-,-,-,-,-,-
CN(C)Cc1ncccc1Oc1nc2cc(-c3cccc(Cl)c3)sc2c(=O)n1C,-,0,0,-,-,-,-,-,-,-
